Screening results (PubChem BioAssay)
N-glyco inh: N-linked glycosylation inhibition. D54 ERlucT glycosylation luciferase reporter, 24 h; percent of 100 nM tunicamycin response. reporter increase, % at 12.5 µM. 0.23% of 360,000 active;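 active = mean luciferase reporter signal, scaled so untreated is 0 and the glycosylation-blocking control 100, at or above a set limit in every replicate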;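 note: luciferase carries N-glycosylation sites so blocking glycosylation raises the light; 0% = median of neutral control wells and 100% = median of 100 nM tunicamycin wells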
UCH37 inh: inhibitors of human deubiquitinating enzyme UCH37; inhibition, % (concentration not given with the values); AID 588478; Q9Y5K5; 0.33% of 330,000 active; purified proteasome/UCH37, Ub-AMC cleavage fluorescence;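 active = mean inhibition over replicate wells above about 20%, limit read from the data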;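 note: 0% = compound-free wells with enzyme and 100% = wells lacking proteasome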
Target sequence (Q9Y5K5 whole entry, looked up): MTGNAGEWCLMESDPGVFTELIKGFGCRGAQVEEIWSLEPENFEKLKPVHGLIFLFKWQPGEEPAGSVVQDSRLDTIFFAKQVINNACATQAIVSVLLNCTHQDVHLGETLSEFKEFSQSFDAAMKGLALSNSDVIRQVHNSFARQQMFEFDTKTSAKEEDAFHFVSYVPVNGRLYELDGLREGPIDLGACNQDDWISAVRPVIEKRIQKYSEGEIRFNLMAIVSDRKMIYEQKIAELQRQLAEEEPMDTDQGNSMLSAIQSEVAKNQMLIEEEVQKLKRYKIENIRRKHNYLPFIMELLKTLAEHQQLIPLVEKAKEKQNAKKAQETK
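System: Proteasome-associated human UCH37 deubiquitinase; Input: 0.15 nM proteasome in added enzyme buffer; Also added: Ub-AMC substrate from 1 µM stock; Incubation: 30 min compound-proteasome preincubation then 25 min substrate reaction, room temperature; Detection: fluorescence, ex 355 nm, em 460 nm; Read-out: % inhibition of Ub-AMC cleavage fluorescence; Benchmarks: no-proteasome and no-compound wells.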
bovine MsrA act: bovine methionine sulfoxide reductase A activation. 0.3% of 360,000 active. purified bovine MsrA, absorbance read-out. activation, % at 10.6 µM; in the data active = activation above about 7.5%;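 note: 0% = vehicle and 100% = reference activator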
Vif inh: inhibitors of HIV Vif. AID 602346. 0.35% of 340,000 active. HEK293T cells, Vif self-association by quenched fluorescence, imaging, 24 h. inhibition, % at 7.49 µM; in the data active = inhibition above about 50%, passing the limit was not always enough
aDG glyco up: increases alpha dystroglycan glycosylation; Pro5-aDG cells, alpha-DG glycosylation AlphaScreen (IIH6); 0% Pro5, 100% B10-LARGE cell signal; activation, % at 10 µM; 0.22% of 360,000 active;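 active = activation of at least 8% versus controls, or a plate z-score of at least 8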;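 note: Pro5 are CHO cells carrying HIG-tagged alpha-DG that lacks glycosylation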
MsrA inhibitor: bovine MsrA inhibition; purified bovine MsrA, absorbance read-out; inhibition, % at 15.5 µM; 0.75% of 360,000 active; in the data active = inhibition above about 4.5%;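 note: 0% = vehicle wells with enzyme and 100% = reference inhibitor wells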
Numbers without * were called inactive; . = not tested or not shown. Most compounds without a hit are left out; they make up all but 1.9% or so of the library.

SMILES	N-glyco inh	UCH37 inh	bovine MsrA act	Vif inh	aDG glyco up	MsrA inhibitor
CC1=C(N2CCCCC2)CCC1=O	3	33*	5	-6	1	-1
CCOC1=C2[C@H](c3ccccc3Cl)N(S(=O)(=O)c3ccc(C)cc3)C[C@H]2C(C#N)(C#N)C(C#N)(C#N)C1	10	.	-2	.	0	-1
COc1ccc(NC(=O)/C(C#N)=C\c2ccc(-c3cccc(C(=O)O)c3C)o2)cc1	0	10	-4	-4	0	3
COc1ccc(C=NNC(=O)c2cc(=O)[nH]c3ccccc23)cc1OC	.	-71	.	.	.	.
CCOc1ccc2nc(Cl)c(/C=C/C(=O)c3ccco3)cc2c1	10	1	-2	-2	0	0
CCCn1c(=O)c(C(=O)Nc2ncccc2O)c(O)c2ccccc21	0	5	-2	58*	0	0
O=C(O)CC1SC(=NN=Cc2ccccc2)N(c2ccc(O)cc2)C1=O (stereo unspecified)	.	4	.	.	.	.
CC1(C)Cc2c(c(=S)nc(-c3ccccc3)n2CCN2CCOCC2)CO1	3	13	-4	10	0	4.6*
O=C(CNC(=O)N1CC(=O)Nc2ccccc21)NCCCc1ccccc1	27*	.	-2	0	0	1
O=C(Cc1ccc(F)cc1)NN=Cc1ccccn1	.	2	.	.	.	.
CC(CC(=O)N(C(C)C)C(C)C)=NNC(=O)c1ccccc1Br	.	-2	.	.	.	.
O=C(NN=Cc1cccnc1)c1cccc(Br)c1	.	5	.	.	.	.
COc1ccccc1N=CC1=C(O)CC(c2ccccc2)CC1=O (stereo unspecified)	28*	-16	-7	-1	1	0
Cc1cccc(-c2nnn(Cc3nnc(NC(=O)c4ccccc4)s3)n2)c1	0	2	-4	73*	0	0
O=C1C=C(c2cc3ccccc3s2)C[C@@H](c2ccc(Cl)cc2)C1	7	6	-3	-2	0	1
Cc1noc(C)c1COc1ccc(C(=O)NNC(=O)c2ccccc2F)cc1	27*	4	-2	25	0	.
COc1cc(-c2nnc(SCC3(c4ccc(Br)cc4)OCCO3)o2)cc(OC)c1OC	49*	0	-2	-2	0	0
O=C1CCCCCCCCCCC(=NO)CCCO1	.	5	.	.	.	.
CCNc1nc(NCC)n2c(SCC(=O)Nc3c(C)cccc3C)nnc2n1	0	-3	0	.	0	0
COc1cc(CNCc2ccccn2)ccc1OCc1c(Cl)cccc1Cl	-5	3	0	-11	2	0
Cc1cccc(N(C(=O)CCC(=O)Nc2ccccn2)C(C(=O)NC(C)C)c2ccc(F)cc2)c1 (stereo unspecified)	0	6	-1	-11	0	0
O=C(Cn1nc(Cc2ccncc2)c2ccccc2c1=O)N1CCc2ccccc2C1	-1	20*	0	1	0	0
COC(=O)c1ccc(OCC2c3cc(OC)c(OC)cc3CCN2C(=O)c2ccco2)cc1 (stereo unspecified)	-2	0	-2	69*	-1	-1
Cc1ccc(C=Nn2c(-c3ccccn3)n[nH]c2=S)o1	.	3	.	.	.	.
Oc1ccccc1C=NN1CCCCC1	.	6	.	.	.	.
SMILES	N-glyco inh	UCH37 inh	bovine MsrA act	Vif inh	aDG glyco up	MsrA inhibitor
Cc1ccc2[nH]c(C)c(/C=C/c3cc[n+](C)cc3)c2c1	-10	22*	-8	.	0	0
O=C(Nc1ccnc(-c2cccnc2)n1)c1cccs1	4	1	-3	119*	0	1
CCCOc1ccc2ccccc2c1/C=N/n1c(C)nnc1-n1nc(C)cc1C	27*	.	1	5	0	1
CCCOc1ccc(CSc2nc3ccccc3[nH]2)cc1	-11	5	-3	-12	4.4*	-1
CC(C)(C)NC(=O)CSc1nc(O)cc(=O)n1-c1ccccc1	2	1	-6	94*	0	-1
C/C(=N/Nc1ncc(Br)cn1)c1ccc(Br)cc1	2	.	-4	-4	0	1
COc1cc(CNC(C)(C)CO)cc(Br)c1OCc1ccccc1	2	4	-4	56*	1	0
Cc1ccc(C(=O)ON=Cc2c(Cl)n(C)c3ccccc23)cc1	.	1	.	.	.	.
CC(=NNC(=O)Cn1ccc(C(F)(F)F)n1)c1ccco1	.	-1	.	.	.	.
COc1ccc(C(=O)N/C(=C/c2cccs2)C(=O)NC(C)(C)C)cc1OC	1	7	-4	0	0	2
CCO/C(=C/c1sc2ccc(OC)cc2[n+]1CCCS(=O)(=O)[O-])CC	1	21*	3	-2	0	4
OCCN=c1cc(-c2ccccc2)oc2ccc(Cl)cc12	50*	3	-6	-20	0	.
O=C(O)CCCN1C(=O)/C(=C/C=C/c2ccco2)SC1=S	2	20*	-6	-13	1	0
C(=NN=Cc1ccccc1)c1ccccc1	.	6	.	.	.	.
O=C(CN(C(=O)Cn1nnc(-c2ccc(F)cc2)n1)C1CCCC1)NC1CCCC1	-2	-1	-1	67*	0	1
OCc1ccccc1CNCc1ccccc1	-3	0	-3	-4	0	-1
COc1ccc(-c2cc(-c3cccs3)c(C#N)c(SCC(=O)NCc3ccco3)n2)cc1	-2	-39	3	52*	0	.
Cc1ccc(-c2cc(C(=O)NCC3CCCO3)no2)cc1 (stereo unspecified)	-6	3	-1	0	0	2
CCN1C(=O)N/C(=C/c2cc(C)n(Cc3ccccc3)c2C)C1=O	-5	-3	-7	-1	-1	4.6*
COc1ccc(C(C)=NNC(=O)c2ccncc2)cc1[N+](=O)[O-]	.	2	.	.	.	.
COc1ccccc1NC(=O)Nc1nc(C(N)Cc2ccc(Cl)cc2)cs1 (stereo unspecified)	-6	.	1	-15	1	-1
CC(=NNC(=O)COc1cccc(C)c1)c1ccc2ccccc2c1O	.	-86	.	.	.	.
CCCCCC(=NNC(=O)Nc1ccccc1)c1ccccc1	.	4	.	.	.	.
Cc1ccc(O)c(C(=O)C=Cc2ccccc2)c1	30*	.	-5	1	0	1
COc1cc(/C=C2\SC(=O)N(c3ccc(Cl)cc3)C2=O)cc([N+](=O)[O-])c1O	-1	6	-5	-3	1	7.1*
O=C(O)C(Cc1ccccc1)N1C(=O)/C(=C/C=C/c2ccco2)SC1=S (stereo unspecified)	1	24*	-9	-14	0	1
Cc1noc(C)c1CSc1nc2[nH]ncc2c(=O)n1-c1ccccc1	42*	1	-4	.	0	1
CC(=NNC(=O)Cc1c(C)[nH][nH]c1=O)c1ccc(O)cc1	.	2	.	.	.	.
COc1ccc2ccccc2c1C=NNC(=O)c1nnn(-c2nonc2N)c1CN(C)C	.	-22	.	.	.	.
Cc1ccc(OCCN2C(=O)CSC2=O)cc1	2	4	2	-13	0	0
